Laboratory results reported in ChEMBL document CHEMBL1139336, “Discovery of alpha-amidosulfones as potent and selective agonists of CB2: synthesis, SAR, and pharmacokinetic properties” (Bioorg Med Chem Lett, 2009).

Assays:
Cannabinoid receptor 2 [1] = target: T1, Cannabinoid receptor 2 (Homo sapiens, UniProt P34972); experiment: Agonist activity at human CB2 receptor expressed in SF9 cells assessed as inhibition of CP-55940-stimulated GTP binding
Summary of the method: (§1)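 Sf9 membranes co-expressing hCB1 or hCB2 with Gαi3 (Bmax 1.7 pmol/ml). Europium-GTP (10 nM) binding in 50 mM Hepes, 0.1% BSA, 10 mM MgCl2, 150 mM NaCl, GDP, 0.0005% saponin, 1% DMSO. Compound tested from 0.01 nM upward. Incubated 45 min at room temperature, then filtered and washed; fluorescence read at 615 nm. 3 micromolar CP55940 defines 100% efficacy.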

Cannabinoid receptor 2 [2] = target: T1, Cannabinoid receptor 2; experiment: Agonist activity at human CB2 receptor expressed in SF9 cells assessed as inhibition of CP-55940-stimulated GTP binding relative to control
Summary of the method: (§2)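 Sf9 insect-cell membranes co-expressing hCB1 or hCB2 with Gαi3 (Bmax 1.7 pmol/ml). Compound added in 50 mM Hepes/0.1% BSA to buffer with 10 mM MgCl2, 150 mM NaCl, GDP, 10 nM GTP-Europium and 0.0005% saponin. Final DMSO was 1%. Incubated 45 min at room temperature, then filtered, washed and read by fluorescence at 615 nm. 3 µM CP55940 set 100% efficacy. Logistic fit, n = 2–20.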

Cannabinoid receptor 1 [3] = target: T2, Cannabinoid receptor 1 (Homo sapiens, UniProt P21554); experiment: Agonist activity at human CB1 receptor expressed in SF9 cells assessed as inhibition of CP-55940-stimulated GTP binding; summary of the method: as §1
T2 sequence (P21554 whole entry): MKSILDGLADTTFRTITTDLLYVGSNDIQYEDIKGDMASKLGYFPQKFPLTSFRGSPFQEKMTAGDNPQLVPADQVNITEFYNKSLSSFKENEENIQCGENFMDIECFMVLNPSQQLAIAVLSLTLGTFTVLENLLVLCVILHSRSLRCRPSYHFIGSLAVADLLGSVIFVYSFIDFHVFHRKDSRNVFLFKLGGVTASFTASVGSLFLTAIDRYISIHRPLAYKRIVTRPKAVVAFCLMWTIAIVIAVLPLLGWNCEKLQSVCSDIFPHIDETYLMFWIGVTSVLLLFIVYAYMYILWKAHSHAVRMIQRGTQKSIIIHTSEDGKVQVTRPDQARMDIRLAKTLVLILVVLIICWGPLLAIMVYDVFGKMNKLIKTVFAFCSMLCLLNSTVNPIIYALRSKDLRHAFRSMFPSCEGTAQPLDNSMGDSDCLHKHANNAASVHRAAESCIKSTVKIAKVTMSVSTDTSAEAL

Cannabinoid receptor 1 [4] = target: T2, Cannabinoid receptor 1; experiment: Agonist activity at human CB1 receptor expressed in SF9 cells assessed as inhibition of CP-55940-stimulated GTP binding relative to control; summary of the method: as §2
Cannabinoid receptor 2 [5] = target: T1, Cannabinoid receptor 2; experiment: Agonist activity at human CB2 receptor expressed in CHO cells assessed as suppression of forskolin-stimulated cAMP accumulation; type: functional, cell-based
Summary of the method: (§3)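 Forskolin-induced cAMP measured in CHO cells expressing human CB1 or CB2. EC50 from a logistic fit of the concentration–response curve. Emax taken as the maximum of the dose–response. Means of n = 2–20 independent measurements.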

Cannabinoid receptor 2 [6] = target: T1, Cannabinoid receptor 2; experiment: Agonist activity at human CB2 receptor expressed in CHO cells assessed as suppression of forskolin-stimulated cAMP accumulation relative to control; type: functional, cell-based
Summary of the method: (§4)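 CHO cells expressing human CB1 or CB2. Read-out was suppression of forskolin-induced cAMP production in whole cells. Emax was taken as the maximum of the dose–response curve. Values are means of n = 2–20 independent measurements, derived by logistic fit.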

Cannabinoid receptor 1 [7] = target: T2, Cannabinoid receptor 1; experiment: Agonist activity at human CB1 receptor expressed in CHO cells assessed as suppression of forskolin-stimulated cAMP accumulation; type: functional, cell-based; summary of the method: as §3
Cannabinoid receptor 1 [8] = target: T2, Cannabinoid receptor 1; experiment: Agonist activity at human CB1 expressed in CHO cells receptor assessed as suppression of forskolin-stimulated cAMP accumulation relative to control; type: functional, cell-based; summary of the method: as §4
[9] = Intrinsic clearance in human liver microsomes; type: ADME, Microsome
[10] = Intrinsic clearance in rat liver microsomes; type: ADME, Microsome
[11] = Protein binding in human plasma; type: ADME, cell-free; settings: read-out: PPB (converted)
[12] = Protein binding in rat plasma; type: ADME, cell-free; settings: read-out: PPB (converted)
[13] = Clearance in Sprague-Dawley rat at 0.5 mg/kg, iv; type: ADME, organism-based; set-up: dose 0.5 mg/kg, route intravenous; settings: in vivo
Summary of the method: (§5)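 Single intravenous dose of 0.5 mg/kg given as a solution in DMSO to Sprague–Dawley rats; n = 2 animals.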

[14] = Half life in Sprague-Dawley rat at 0.5 mg/kg, iv; type: ADME, organism-based; set-up: dose 0.5 mg/kg, route intravenous; settings: in vivo; summary of the method: as §5
[15] = Volume of distribution at steady state in Sprague-Dawley rat at 0.5 mg/kg, iv; type: ADME, organism-based; set-up: dose 0.5 mg/kg, route intravenous; settings: in vivo, read-out: Vdss; summary of the method: as §5
[16] = AUC (0 to infinity) in Sprague-Dawley rat at 10 mg/kg, po; type: ADME, organism-based; set-up: time infinity, dose 10 mg/kg, route oral; settings: plasma
Summary of the method: (§6)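 Oral dose of 10 mg/kg in a 2% HPMC, 1% Tween 80 vehicle given to Sprague–Dawley rats; n = 3 animals.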

[17] = Cmax in Sprague-Dawley rat at 10 mg/kg, po; type: ADME, organism-based; set-up: dose 10 mg/kg, route oral; settings: in vivo; summary of the method: as §6
Rattus norvegicus = experiment: Tmax in Sprague-Dawley rat at 10 mg/kg, po; type: ADME, organism-based; set-up: dose 10 mg/kg, route oral; settings: in vivo; summary of the method: as §6
[18] = Oral bioavailability in Sprague-Dawley rat at 10 mg/kg; type: ADME, organism-based; settings: in vivo; summary of the method: as §6
Cannabinoid receptor 2 [19] = target: T1, Cannabinoid receptor 2; experiment: Agonist activity at human CB2 receptor; type: functional
Cannabinoid receptor 2 [20] = target: T1, Cannabinoid receptor 2; experiment: Agonist activity at human CB2 receptor relative to control; type: functional
Cannabinoid receptor 1 [21] = target: T2, Cannabinoid receptor 1; experiment: Agonist activity at human CB1 receptor; type: functional
Cannabinoid receptor 1 [22] = target: T2, Cannabinoid receptor 1; experiment: Agonist activity at human CB1 receptor relative to control; type: functional
Homo sapiens = species on record: Homo sapiens; experiment: Selectivity for human CB2 receptor over human CB1 receptor

T1 sequence (P34972 whole entry): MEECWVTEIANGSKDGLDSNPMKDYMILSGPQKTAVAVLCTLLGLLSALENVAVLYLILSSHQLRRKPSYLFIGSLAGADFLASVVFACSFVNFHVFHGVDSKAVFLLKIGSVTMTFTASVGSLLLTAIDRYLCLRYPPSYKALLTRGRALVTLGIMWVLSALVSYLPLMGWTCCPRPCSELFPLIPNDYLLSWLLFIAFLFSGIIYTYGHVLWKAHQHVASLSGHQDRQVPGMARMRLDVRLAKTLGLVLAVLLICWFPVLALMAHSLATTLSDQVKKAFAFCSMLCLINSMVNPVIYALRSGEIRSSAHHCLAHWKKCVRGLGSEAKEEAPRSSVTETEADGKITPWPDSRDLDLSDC

Row | Structure (SMILES) | EC50 (Cannabinoid receptor 2 [1]) [nM] | Emax (Cannabinoid receptor 2 [2]) [%] | EC50 (Cannabinoid receptor 1 [3]) [nM] | Emax (Cannabinoid receptor 1 [4]) [%] | EC50 (Cannabinoid receptor 2 [5]) [nM] | Emax (Cannabinoid receptor 2 [6]) [%] | EC50 (Cannabinoid receptor 1 [7]) [nM] | Emax (Cannabinoid receptor 1 [8]) [%] | further results
1 | CC(C)(C(=O)Nc1cccc(C(F)(F)F)c1)S(=O)(=O)c1ccc(Cl)cc1 | 170 | 89 | > 10000 | 15 | 35 | 93 | > 1000 | 21 | –
2 | CC(C)(C(=O)Nc1ccc(Cl)c(C(F)(F)F)c1)S(=O)(=O)c1ccc(Cl)cc1 | 20 | 102 | 700000 | 22 | 5 | 96 | > 2000 | 39 | microsomal CLint [9]: 14 µL/min/mg; microsomal CLint [10]: 14 µL/min/mg; fraction unbound [11]: 0.002; fraction unbound [12]: 0.003; clearance [13]: 9 mL/min/kg; half-life [14]: 14 h; Vd [15]: 9.3 L/kg; AUC(0-inf) [16]: 9680 ng·h/mL; Cmax [17]: 560 ng/mL; Tmax (Rattus norvegicus): 1.7%; bioavailability [18]: 52%
3 | Cc1ccccc1-c1nnc(NC(=O)C(C)(C)S(=O)(=O)c2ccc(Cl)cc2)s1 | 189 | 81 | 1650 | 48 | – | – | – | – | –
4 | Cc1cnc(NC(=O)C(C)(C)S(=O)(=O)c2ccc(Cl)cc2)s1 | > 10000 | 4 | > 10000 | 7 | – | – | – | – | –
5 | CC(C)(C(=O)Nc1ccc(C(F)(F)F)cc1)S(=O)(=O)c1ccc(Cl)cc1 | 115 | 77 | > 10000 | 14 | 57 | 93 | > 1000 | 19 | –
6 | CC(C)(C(=O)Nc1ccc(Cl)cc1C#N)S(=O)(=O)c1ccc(Cl)cc1 | > 10000 | 14 | > 10000 | 0 | – | – | – | – | –
7 | CC(C)(C(=O)Nc1cnc2ccccc2c1)S(=O)(=O)c1ccc(C(F)(F)F)cc1Cl | 19 | 94 | 1570 | 71 | 73 | 94 | > 2000 | 41 | –
8 | CC(C)(C(=O)Nc1cnc2ccccc2c1)S(=O)(=O)c1ccc(Cl)cc1 | 57 | 90 | 1680 | 47 | 13 | 93 | > 1000 | 47 | –
9 | CC(C)(C(=O)NCc1ccc(F)c(Cl)c1)S(=O)(=O)c1ccc(Cl)cc1 | 1300 | 76 | > 10000 | 2 | – | – | – | – | –
10 | CCn1c2ccccc2c2cc(NC(=O)C3(S(=O)(=O)c4ccccc4)CC3)ccc21 | – | – | – | – | – | – | – | – | EC50 (Cannabinoid receptor 2 [19]): 8 nM; Emax (Cannabinoid receptor 2 [20]): 95%; EC50 (Cannabinoid receptor 1 [21]): 390 nM; Emax (Cannabinoid receptor 1 [22]): 40%
11 | COc1ccc(S(=O)(=O)C(C)(C)C(=O)Nc2cnc3ccccc3c2)c(Cl)c1 | 148 | 91 | > 10000 | 12 | – | – | – | – | –
12 | CC(C)(C(=O)Nc1ccc(Cl)cc1OC(F)(F)F)S(=O)(=O)c1ccc(Cl)cc1 | 1620 | 44 | > 10000 | 2 | – | – | – | – | –
13 | CC(C)(C(=O)Nc1cnc2ccccc2c1)S(=O)(=O)c1ccc(F)cc1Cl | 104 | 108 | > 10000 | 7 | – | – | – | – | –
14 | Cn1nc(C(C)(C)C)cc1NC(=O)C(C)(C)S(=O)(=O)c1ccc(Cl)cc1 | 26 | 104 | 223000 | 37 | 25 | 92 | > 2000 | 12 | microsomal CLint [9]: 14 µL/min/mg; microsomal CLint [10]: 20 µL/min/mg; fraction unbound [11]: 0.064; fraction unbound [12]: 0.06; clearance [13]: 20 mL/min/kg; half-life [14]: 1.9 h; Vd [15]: 2 L/kg; AUC(0-inf) [16]: 3570 ng·h/mL; Cmax [17]: 971 ng/mL; Tmax (Rattus norvegicus): 0.67%; bioavailability [18]: 43%
15 | CC(C)(C(=O)NCc1ccccc1)S(=O)(=O)c1ccc(Cl)cc1 | > 10000 | 0 | > 10000 | 7 | – | – | – | – | –
16 | Cc1ccc(-c2cncc(NC(=O)C(C)(C)S(=O)(=O)c3ccc(Cl)cc3)c2)s1 | 9 | 102 | 322 | 80 | 5 | 99 | 331 | 106 | –
17 | CC(C)(C(=O)Nc1cnc2ccccc2c1)S(=O)(=O)c1ccc(F)cc1 | 109 | 102 | 2780 | 22 | 33 | 97 | > 2000 | 19 | –
18 | CC(C)(C(=O)Nc1cnc2ccccc2c1)S(=O)(=O)c1ccc(C(F)(F)F)cc1 | 96 | 88 | 710 | 86 | 8 | 96 | 82 | 93 | Selectivity ratio (Homo sapiens): 10
19 | CC1(c2nnc(NC(=O)C(C)(C)S(=O)(=O)c3ccc(Cl)cc3)s2)CCOC1 (stereo not given) | 216 | 99 | > 10000 | 10 | – | – | – | – | –
20 | CCn1c2ccccc2c2cc(NC(=O)CCc3nc(-c4ccccc4F)no3)ccc21 | – | – | – | – | – | – | – | – | EC50 (Cannabinoid receptor 1 [21]): > 2000 nM; Emax (Cannabinoid receptor 1 [22]): 2%
21 | Cc1cc(NC(=O)C(C)(C)S(=O)(=O)c2ccc(Cl)cc2)no1 | 3860 | 19 | > 10000 | 1 | – | – | – | – | –
22 | O=C(Nc1cnc2ccccc2c1)C1(S(=O)(=O)c2ccccc2)CC1 | – | – | – | – | – | – | – | – | EC50 (Cannabinoid receptor 2 [19]): 4 nM; Emax (Cannabinoid receptor 2 [20]): 31%; EC50 (Cannabinoid receptor 1 [21]): > 10000 nM; Emax (Cannabinoid receptor 1 [22]): 6%
23 | CC(C)(C)c1cc(NC(=O)C(C)(C)S(=O)(=O)c2ccc(Cl)cc2)no1 | 29 | 99 | 1920 | 57 | 11 | 85 | > 2000 | 23 | –
24 | CC(C)(C(=O)Nc1ccc(Cl)c(-c2ccco2)c1)S(=O)(=O)c1ccc(Cl)cc1 | 4 | 101 | 96 | 82 | 5 | 101 | 230 | 98 | –
25 | CC(C)(C(=O)Nc1ccc(Cl)c(Br)c1)S(=O)(=O)c1ccc(Cl)cc1 | 86 | 77 | > 10000 | 7 | – | – | – | – | –
